Laboratory results as given in ChEMBL document CHEMBL4270578, “Synthesis and cytotoxic studies of novel 5-phenylisatin derivatives and their anti-migration and anti-angiogenic evaluation” (Eur J Med Chem, 2018).
Activity calls are given as the source filed them. The calls are words filed in the database; no cut-off is given here.

Legend:
[1] = system: K562; test: Induction of apoptosis in human K562 cells assessed as early apoptotic cells at 30 nM after 24 hrs by Annexin V-FITC/propidium iodide staining-based flow cytometric analysis (reference value: 1.9%); format: functional
[2] = system: K562; test: Induction of apoptosis in human K562 cells assessed as necrotic cells at 30 nM after 24 hrs by Annexin V-FITC/propidium iodide staining-based flow cytometric analysis (reference value: 0.1%); format: functional
[3] = system: K562; test: Induction of apoptosis in human K562 cells assessed as late apoptotic cells at 300 nM after 24 hrs by Annexin V-FITC/propidium iodide staining-based flow cytometric analysis (reference value: 2.1%); format: functional
[4] = system: K562; test: Induction of morphological changes in human K562 cells assessed as cell shrinkage at 30 nM after 24 hrs; format: functional, cell-based
How it was run: (§1)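 K562 cells kept in RPMI-1640 with 10% FBS, 2.05 mM glutamine and penicillin/streptomycin at 37 °C, 5% CO2. Exposed to 30 nM drug alongside DMSO-treated controls. Cell morphology examined by microscopy.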

[5] = system: K562; test: Induction of apoptosis in human K562 cells assessed as viable cells at 300 nM after 48 hrs by Annexin V-FITC/propidium iodide staining-based flow cytometric analysis (reference value: 95.6%); format: functional; settings: K562, 48 h, read-out: Activity
[6] = system: HepG2; test: Antiproliferative activity against human HepG2 cells after 48 hrs by MTT assay; format: functional, cell-based; settings: HepG2, 48 h
[7] = system: HepG2; test: Anti-migratory activity against human HepG2 cells after 24 hrs by DAPI staining-based transwell assay; format: functional, cell-based
How it was run: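 HepG2 cells in serum-free DMEM, 2 × 10^5 cells/well, placed in upper compartment of polycarbonate filter inserts; lower chamber DMEM + 10% FBS. Compound or DMSO added after 30 min; 24 h at 37 °C, 5% CO2. Filters methanol-fixed and DAPI-stained, non-migrated cells swabbed off. Migrated cells on the lower side counted in three random fields.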

[8] = system: K562; test: Induction of apoptosis in human K562 cells assessed as necrotic cells at 300 nM after 48 hrs by Annexin V-FITC/propidium iodide staining-based flow cytometric analysis (reference value: 0%); format: functional
[9] = system: K562; test: Induction of apoptosis in human K562 cells assessed as necrotic cells at 300 nM after 24 hrs by Annexin V-FITC/propidium iodide staining-based flow cytometric analysis (reference value: 0%); format: functional
[10] = system: K562; test: Induction of apoptosis in human K562 cells assessed as late apoptotic cells at 300 nM after 6 hrs by Annexin V-FITC/propidium iodide staining-based flow cytometric analysis (reference value: 2.1%); format: functional
[11] = system: K562; test: Induction of apoptosis in human K562 cells assessed as necrotic cells at 30 nM after 6 hrs by Annexin V-FITC/propidium iodide staining-based flow cytometric analysis (reference value: 0.1%); format: functional
[12] = system: K562; test: Induction of apoptosis in human K562 cells assessed as early apoptotic cells at 300 nM after 48 hrs by Annexin V-FITC/propidium iodide staining-based flow cytometric analysis (reference value: 2.2%); format: functional
[13] = system: K562; test: Induction of apoptosis in human K562 cells assessed as early apoptotic cells at 30 nM after 6 hrs by Annexin V-FITC/propidium iodide staining-based flow cytometric analysis (reference value: 1.9%); format: functional
[14] = system: HUVEC; test: Antiangiogenic activity against HUVEC assessed as inhibition of tube formation after 12 hrs by microscopic analysis; format: functional, cell-based; settings: Homo sapiens
How it was run: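 Matrigel (13.9 mg/mL) polymerized 30 min at 37 °C. HUVECs (1 × 10^5 cells/well) in Ham's F-12 + 10% FBS plated on the gel; after 40 min, DMSO or compound (10, 30, 100 nM) added. Incubated 12 h at 37 °C, 5% CO2; capillary-like tube formation photographed by microscopy.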

[15] = system: K562; test: Induction of apoptosis in human K562 cells assessed as early apoptotic cells at 300 nM after 12 hrs by Annexin V-FITC/propidium iodide staining-based flow cytometric analysis (reference value: 2.2%); format: functional
[16] = system: K562; test: Induction of apoptosis in human K562 cells assessed as early apoptotic cells at 300 nM after 24 hrs by Annexin V-FITC/propidium iodide staining-based flow cytometric analysis (reference value: 2.2%); format: functional
[17] = system: HUVEC; test: Cytotoxicity against HUVEC after 48 hrs by MTT assay; format: cell-based; settings: Homo sapiens
[18] = system: HepG2; test: Anti-migratory activity against human HepG2 cells at 100 nM after 48 hrs by wound-healing assay relative to control; format: functional
How it was run: (§2)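 HepG2 cells seeded at 2 × 10^5 cells/well in DMEM and grown 24 h. Monolayer scratched with a 10 μl pipette tip, then PBS-washed three times. Treated with DMSO or compound (10, 30, 100 nM) at 37 °C, 5% CO2, imaged by microscopy at 0–48 h. Migration distance measured; inhibition ratio calculated against DMSO control.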

[19] = system: K562; test: Induction of apoptosis in human K562 cells assessed as late apoptotic cells at 300 nM after 48 hrs by Annexin V-FITC/propidium iodide staining-based flow cytometric analysis (reference value: 2.1%); format: functional
[20] = system: HepG2; test: Anti-migratory activity against human HepG2 cells at 30 nM after 48 hrs by wound-healing assay relative to control; format: functional; how it was run: as §2
[21] = system: K562; test: Induction of apoptosis in human K562 cells assessed as early apoptotic cells at 30 nM after 48 hrs by Annexin V-FITC/propidium iodide staining-based flow cytometric analysis (reference value: 1.9%); format: functional
[22] = system: K562; test: Induction of apoptosis in human K562 cells assessed as late apoptotic cells at 30 nM after 48 hrs by Annexin V-FITC/propidium iodide staining-based flow cytometric analysis (reference value: 2.2%); format: functional
[23] = system: K562; test: Induction of apoptosis in human K562 cells assessed as late apoptotic cells at 30 nM after 12 hrs by Annexin V-FITC/propidium iodide staining-based flow cytometric analysis (reference value: 2.2%); format: functional
[24] = system: K562; test: Induction of morphological changes in human K562 cells assessed as elongation of cells at 30 nM after 6 hrs; format: functional, cell-based; how it was run: as §1
[25] = system: K562; test: Induction of apoptosis in human K562 cells assessed as necrotic cells at 30 nM after 48 hrs by Annexin V-FITC/propidium iodide staining-based flow cytometric analysis (reference value: 0.1%); format: functional
[26] = system: K562; test: Induction of apoptosis in human K562 cells assessed as viable cells at 30 nM after 6 hrs by Annexin V-FITC/propidium iodide staining-based flow cytometric analysis (reference value: 95.8%); format: functional; settings: K562, 6 h, read-out: Activity
[27] = system: K562; test: Induction of apoptosis in human K562 cells assessed as early apoptotic cells at 300 nM after 6 hrs by Annexin V-FITC/propidium iodide staining-based flow cytometric analysis (reference value: 2.2%); format: functional
[28] = system: K562; test: Induction of apoptosis in human K562 cells assessed as viable cells at 30 nM after 24 hrs by Annexin V-FITC/propidium iodide staining-based flow cytometric analysis (reference value: 95.8%); format: functional; settings: K562, 24 h, read-out: Activity
[29] = system: K562; test: Induction of apoptosis in human K562 cells assessed as necrotic cells at 30 nM after 12 hrs by Annexin V-FITC/propidium iodide staining-based flow cytometric analysis (reference value: 0.1%); format: functional
[30] = system: HepG2; test: Anti-migratory activity against human HepG2 cells at 10 nM after 48 hrs by wound-healing assay relative to control; format: functional; how it was run: as §2

With `COc1ccc(CN2C(=O)C(=O)c3cc(-c4ccc(OC)cc4)ccc32)cc1` the Activity [1] was 5.7%, the Activity [2] was 0.4% and the Activity [3] was 4.7%. For the same molecule, the Activity [4] was “Active”, the viability at 0.3 µM [5] was 4.7% and the IC50 [6] was 50 nM. For the same molecule, the Activity [7] was “Dose-dependent effect”, the Activity [8] was 0% and the Activity [9] was 0.2%. The Activity [10] was 3.8%, the Activity [11] was 0.1% and the Activity [12] was 85.2%. The Activity [13] was 2.1%, the Activity [14] was “Dose-dependent effect” and the Activity [15] was 5.7%. The Activity [16] was 12.4%, the IC50 [17] was 920 nM and the Activity [18] was 47.9%. It also gave an Activity [19] of 10%, an Activity [20] of 26.9% and an Activity [21] of 22.3%. For the same molecule, the Activity [22] was 21.1%, the Activity [23] was 4% and the Activity [24] was “Active”. It also gave an Activity [25] of 1%, a viability at 0.03 µM [26] of 94.4% and an Activity [27] of 2.4%. For the same molecule, the viability at 0.03 µM [28] was 88.5%, the Activity [29] was 0% and the Activity [30] was 11.9%.
